Reference: PubChem BioAssay AID504383 (The Scripps Research Institute Molecular Screening Center, 2011)
Out of some 2,500 compounds screened, about 1,200 (48%) were called active.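 Rule for the calls: active = mean activation above the low control average plus 3 SD, as set in the primary screen (cut at about 12% in these data); inactive = the rest.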 The set was probably picked from earlier hits. Some of the results follow.

molecular target: Troponin I, cardiac muscle (Homo sapiens) + Troponin T, cardiac muscle (Homo sapiens) + Troponin C, slow skeletal and cardiac muscles (Homo sapiens) (UniProt P19429+P45379+P63316); assay: cardiac RTF calcium sensitivity activators, confirmation, biochemical, IANBD-TnC fluorescence, triplicate (AID 504383); conditions: IANBD-labeled cardiac RTF, Ca2+ sensitivity fluorescence; at 7.2 µM; hits give high values; scaled from EC20 to saturating calcium; tested at EC20 calcium, 0.472 mM;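 note: 0% = DMSO at 0.472 mM calcium and 100% = DMSO at 2.9 mM calcium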
Outline: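 System: Labelled thin filament complex | Technique: Filament fluorescence intensity | Benchmarks: Low control EC20 calcium, high control EC100 calcium | Timing: 15 min at 25 °C | Compound dosing: One dose, 7.2 µM nominal | Probe or stimulus: Ca2+ 0.472 mM, EC20 level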

| SMILES | activation |
| --- | --- |
| Cc1cc(S(=O)(=O)Cc2noc(-c3c(C)noc3C)n2)c(C)cc1Cl | 5.06% (inactive) |
| COC(=O)c1ccc(CSc2nnc(NCc3ccccc3)s2)o1 | 17.8% (active) |
| CC1=C(C#N)C(=O)OC(C)(C)C1 | 10.4% (inactive) |
| Cc1ccccc1C1CC(=O)Oc2cc(O)ccc21 (stereo not given) | -1.84% (inactive) |
| CCOC(=O)c1ccc(-n2c(CCC(=O)O)ccc2-c2cccs2)cc1 | 2.47% (inactive) |
| COc1cc(SC)ccc1C(=O)Nc1nc2ccccc2[nH]1 | 9.59% (inactive) |
| COc1cc(OC)c(C(=O)NC2CCCCCC2)cc1OC | -0.45% (inactive) |
| C(=N\c1nc2ccccc2n1CCN1CCOCC1)/c1cccs1 | 2.67% (inactive) |
| Cc1cc(C)n(NC(=S)NC2CCCCC2)c(=O)c1C#N | 7.29% (inactive) |
| O=[N+]([O-])c1ccc(C2=NN(c3ccccc3)C(c3ccco3)C2)cc1 (stereo not given) | 1.19% (inactive) |
| O=[N+]([O-])c1cc(-c2ccn[nH]2)ccc1Cl | 10.1% (inactive) |
| CCNc1cccc2c1C(=O)N(C)C2=O | 1.44% (inactive) |
| COc1ccc(/C=C2\Oc3cc(OCC(=O)N4CCC(C(=O)O)CC4)ccc3C2=O)c(OC)c1 | 249% (active) |
| CN(CC(=O)Nc1ccccc1Cl)C(=O)c1cc(=O)[nH]c2ccccc12 | 49.3% (active) |
| CSc1nnc(-c2ccc(S(=O)(=O)N3CCCC3)cc2)n1C | -0.41% (inactive) |
| CCCCN(C(=O)c1ccc2c(c1)OCCO2)c1c(N)n(CCCC)c(=O)[nH]c1=O | 3.97% (inactive) |
| O=C(N/N=C/c1c(O)n(-c2ccc(Cl)cn2)c(=O)c2ccccc12)c1ccncc1 | 14.8% (active) |
| COC(=O)c1cc2c(C)c(C)c3ccccn3c-2c1C(=O)OC | 5.27% (inactive) |
| OC(CNCC1CCCO1)Cn1c2ccc(Br)cc2c2cc(Br)ccc21 (stereo not given) | 34.1% (active) |
| CC1(C)CC(=O)C2=C(C1)OC(N)=C(C#N)[C@@H]2c1ccccc1[N+](=O)[O-] | 22% (active) |

| SMILES | activation |
| --- | --- |
| CCc1ccc(C(=O)Nc2cccnc2Oc2ccc(Cl)cc2)cc1 | 22% (active) |
| Cn1cc(C2=C(c3ccc(Cl)cc3Cl)C(=O)NC2=O)c2ccccc21 | 32.9% (active) |
| CC1=C/C(=C\C=C(C#N)C#N)N(C)c2ccccc21 | 8.37% (inactive) |
| COC(=O)CCCNC(=O)CCc1nnc(-c2ccc(-c3ccccc3)cc2)o1 | 10.8% (inactive) |
| Oc1cccc(Nc2nc(O)c(/C=C3\C=Nc4ccccc43)s2)c1 | 127% (active) |
| O=C(OCCN1C(=O)c2cccc3c(N4CCOCC4)ccc(c23)C1=O)c1ccc(Cl)cc1 | 25.9% (active) |
| O=C(NCC1CCCO1)c1ccc2c(c1)C(=O)N(c1cccc([N+](=O)[O-])c1)C2=O (stereo not given) | 31.3% (active) |
| CCC1C/C(=C\c2cc(OC)c(OC)cc2OC)C(=O)/C(=C/c2cc(OC)c(OC)cc2OC)C1 (stereo not given) | 21.3% (active) |
| CCCOc1ccc(-c2nn(-c3ccccc3)cc2/C=C2\SC(N)=NC2=O)cc1 | -0.61% (inactive) |
| COc1cccc(C2C=C(c3ccc(Br)s3)Nc3ncnn32)c1OC (stereo not given) | 5.02% (inactive) |
| O=C(Nc1ccccc1C(=O)N/N=C/c1ccco1)c1ccc(F)cc1 | 10.3% (inactive) |
| Cc1ccc(CNC(=O)CCS(=O)(=O)c2cc3c(cc2C)NC(=O)CO3)cc1 | 3.23% (inactive) |
| CCOc1cc(C2C3=C(CCCC3=O)N(C)C3=C2C(=O)CCC3)cc(Cl)c1O | 6.5% (inactive) |
| O=C(COC(=O)C1CCC1)NCc1ccccc1 | 286% (active) |
| CCOCCCNS(=O)(=O)c1ccc(NC(=O)c2ccc(OC)c([N+](=O)[O-])c2)cc1 | 9.02% (inactive) |
| Cc1ccc2nc(/C(C#N)=C/c3ccc(-c4ccccc4C(=O)O)o3)[nH]c2c1 | 12.9% (active) |
| COc1cccc(S(=O)(=O)Nc2cccc(C(=O)N3CCCCCC3)c2)c1 | -0.51% (inactive) |
| O=C(CN1C(=O)NC2(CCCCC2)C1=O)Nc1ccccc1Cl | 12.1% (active) |
| N#C/C(=C\c1ccc(N2CCOCC2)o1)C(=O)NC1CCCCC1 | 28.9% (active) |
| N#CC1=C(N)SC(N)=C(C#N)C1CCc1ccccc1 | 0.43% (inactive) |

| SMILES | activation |
| --- | --- |
| CCOC(=O)c1cc2c(s1)-c1ccccc1CC2 | 0.58% (inactive) |
| CC(C)(CO)NCC#Cc1ccccc1 | 5.16% (inactive) |
| COc1ccc(CC/C(C)=N\NC(N)=O)cc1 | 16.2% (active) |
| Clc1ccccc1/C=N/NC1=Nc2cccc3cccc1c23 | 5.59% (inactive) |
| COC(=O)c1ccccc1NC(=O)[C@@H]1CCC(=O)N1C1OC(=O)c2c1ccc(OC)c2OC (stereo not given in full) | 3.55% (inactive) |
| CCOC(=O)c1c(/N=C/c2cccc([N+](=O)[O-])c2O)sc(C)c1C | 7.57% (inactive) |
| CCc1cc[n+](-c2nc([O-])sc2C=O)cc1 | 14.1% (active) |
| c1ccc2[nH]c3cc4ncnc4cc3nc2c1 | 27.5% (active) |
| O=C(Cc1cccs1)N1CCN(S(=O)(=O)c2cc(Cl)ccc2Cl)CC1 | 13.5% (active) |
| Cc1ccnc2nc(C(=O)OCC(=O)NCCc3ccccc3)nn12 | 28.6% (active) |
| CCn1c(O)c(/C=N/NC(=O)c2ccncc2)c(=O)n(CC)c1=S | 10.1% (inactive) |
| C=CCn1c(COc2cccc(C)c2)nnc1SCn1nnc2ccccc2c1=O | 5.98% (inactive) |
| Cc1cc(C=C2C(=O)CCCC2=O)c(C)n1-c1ccccc1 | 3.1% (inactive) |
| Cc1cc(NS(C)(=O)=O)c(=O)n(Cc2cccc(F)c2)c1 | 0.31% (inactive) |
| O=C(NCCN1CCOCC1)c1ccc(CS(=O)(=O)c2c(Cl)cccc2Cl)o1 | 7.99% (inactive) |
| Cc1ccc(C)c(C(=O)CCC(=O)NCc2ccc(Cl)cc2)c1 | 10.5% (inactive) |
| C=CCn1c(=O)c(C(=O)NCCNCC)c(O)c2ccccc21 | 12.4% (active) |
| CCC(=O)N1CCC2(CC1)Oc1ccc(Cl)cc1C(=O)C21CC(c2cccnc2)=NO1 (stereo not given) | 19.6% (active) |
| CCOC(=O)/C(=C/C=C1\Sc2ccccc2N1CC)C(C)=O | 190% (active) |
| CC(Oc1ccc(F)cc1)C(=O)Nc1sc2c(c1C(=O)NCc1cccnc1)CCCC2 (stereo not given) | 83.6% (active) |
